Converted amounts (≈) assume the structure as drawn.
Each compound was assayed on Staphylococcus aureus (assay: Antibacterial activity against methicillin-resistant Staphylococcus aureus at 320 ug/ml after 24 hrs by Oxford cup assay). Settings: read-out: IZ.
Type: functional
Summary of the method: (§1)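 Oxford cup diffusion: clinical isolate inoculum in 0.9% saline set by McFarland standard, spread evenly on nutrient agar. Cups placed equidistant on the surface and filled with compound solutions prepared as for the agar dilution test, at several concentrations. Inhibition zone measured after 24 h at 37 °C.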
Work on `C=C[C@]1(C)C[C@@H](OC(=O)CSC(C)(C)CNC(=O)OCc2ccccc2)[C@]2(C)[C@H](C)CC[C@]3(CCC(=O)[C@H]32)[C@@H](C)[C@@H]1O` yielded a zone of inhibition at 320 µg/mL of 12.7 mm.
`C=C[C@]1(C)C[C@@H](OC(=O)CSC(C)(C)CNC(=O)c2ccccc2Cl)[C@]2(C)[C@H](C)CC[C@]3(CCC(=O)[C@H]32)[C@@H](C)[C@@H]1O` gave a zone of inhibition at 320 µg/mL of 14.2 mm.

Each compound was assayed on Streptococcus agalactiae (assay: Antibacterial activity against Streptococcus agalactiae after 48 hrs by agar dilution method). Settings: not given.
Type: functional
Summary of the method: (§2)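 Agar dilution per NCCLS on clinical isolates. 2-fold serial dilutions of compound (2 mL) mixed into 18 mL hot Mueller-Hinton agar. Inoculum from blood slants, adjusted to approx. 10⁵–10⁶ cfu/mL in sterile 0.90% NaCl, then spotted onto the plates. Incubated 36.5 °C, 48 h. MIC is the lowest concentration giving complete growth inhibition. Run in triplicate at pH 7.40.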
Compound `C=C[C@]1(C)C[C@@H](OC(=O)CSC(C)(C)CNC(=O)OCc2ccccc2)[C@]2(C)[C@H](C)CC[C@]3(CCC(=O)[C@H]32)[C@@H](C)[C@@H]1O` has an MIC of 16 µg/mL (≈ 26.7 µM).
`C=C[C@]1(C)C[C@@H](OC(=O)CSC(C)(C)CNC(=O)c2ccccc2Cl)[C@]2(C)[C@H](C)CC[C@]3(CCC(=O)[C@H]32)[C@@H](C)[C@@H]1O` gave an MIC of 8 µg/mL (≈ 13.2 µM).

These compounds were tested on Staphylococcus epidermidis (assay: Antibacterial activity against methicillin-resistant Staphylococcus epidermidis at 80 ug/ml after 24 hrs by Oxford cup assay). Settings: read-out: IZ.
Type: functional
Summary of the method: as §1
With `C=C[C@]1(C)C[C@@H](OC(=O)CSC(C)(C)CNC(=O)OCc2ccccc2)[C@]2(C)[C@H](C)CC[C@]3(CCC(=O)[C@H]32)[C@@H](C)[C@@H]1O` the zone of inhibition at 80 µg/mL was 11 mm.
`C=C[C@]1(C)C[C@@H](OC(=O)CSC(C)(C)CNC(=O)c2ccccc2Cl)[C@]2(C)[C@H](C)CC[C@]3(CCC(=O)[C@H]32)[C@@H](C)[C@@H]1O` gave a zone of inhibition at 80 µg/mL of 11.4 mm.

What follows are compounds tested on Escherichia coli (assay: Antibacterial activity against Escherichia coli at 160 ug/ml after 24 hrs by Oxford cup assay). Settings: read-out: IZ.
Type: functional
Summary of the method: (§3)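 Oxford cup diffusion with clinical isolates. Inoculum made in 0.9% saline to a McFarland standard and spread evenly on nutrient agar. Compound solutions, prepared as for the agar dilution test, were added at the stated concentration to Oxford cups set equidistant on the agar surface. Inhibition zones were measured after 24 h at 37 °C.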
`C=C[C@]1(C)C[C@@H](OC(=O)CSC(C)(C)CNC(=O)OCc2ccccc2)[C@]2(C)[C@H](C)CC[C@]3(CCC(=O)[C@H]32)[C@@H](C)[C@@H]1O` showed a zone of inhibition at 160 µg/mL of 15.3 mm.
`C=C[C@]1(C)C[C@@H](OC(=O)CSC(C)(C)CNC(=O)c2ccccc2Cl)[C@]2(C)[C@H](C)CC[C@]3(CCC(=O)[C@H]32)[C@@H](C)[C@@H]1O` gave a zone of inhibition at 160 µg/mL of 11.9 mm.

What follows are compounds tested on Streptococcus agalactiae (assay: Antibacterial activity against Streptococcus agalactiae at 80 ug/ml after 24 hrs by Oxford cup assay). Settings: read-out: IZ.
Type: functional
Summary of the method: as §3
Work on `C=C[C@]1(C)C[C@@H](OC(=O)CSC(C)(C)CNC(=O)OCc2ccccc2)[C@]2(C)[C@H](C)CC[C@]3(CCC(=O)[C@H]32)[C@@H](C)[C@@H]1O` yielded a zone of inhibition at 80 µg/mL of 10.7 mm.
Work on `C=C[C@]1(C)C[C@@H](OC(=O)CSC(C)(C)CNC(=O)c2ccccc2Cl)[C@]2(C)[C@H](C)CC[C@]3(CCC(=O)[C@H]32)[C@@H](C)[C@@H]1O` yielded a zone of inhibition at 80 µg/mL of 10.6 mm.

These compounds were tested on Escherichia coli (assay: Antibacterial activity against Escherichia coli after 48 hrs by agar dilution method). Settings: not given.
Type: functional
Summary of the method: as §2
In the case of `C=C[C@]1(C)C[C@@H](OC(=O)CSC(C)(C)CNC(=O)OCc2ccccc2)[C@]2(C)[C@H](C)CC[C@]3(CCC(=O)[C@H]32)[C@@H](C)[C@@H]1O`, the MIC was 32 µg/mL (≈ 53.3 µM).
For `C=C[C@]1(C)C[C@@H](OC(=O)CSC(C)(C)CNC(=O)c2ccccc2Cl)[C@]2(C)[C@H](C)CC[C@]3(CCC(=O)[C@H]32)[C@@H](C)[C@@H]1O`, the MIC was 4 µg/mL (≈ 6.62 µM).

The compounds below were run on Escherichia coli (assay: Antibacterial activity against Escherichia coli at 80 ug/ml after 24 hrs by Oxford cup assay). Settings: read-out: IZ.
Type: functional
Summary of the method: as §3
`C=C[C@]1(C)C[C@@H](OC(=O)CSC(C)(C)CNC(=O)OCc2ccccc2)[C@]2(C)[C@H](C)CC[C@]3(CCC(=O)[C@H]32)[C@@H](C)[C@@H]1O` showed a zone of inhibition at 80 µg/mL of 11.7 mm.
`C=C[C@]1(C)C[C@@H](OC(=O)CSC(C)(C)CNC(=O)c2ccccc2Cl)[C@]2(C)[C@H](C)CC[C@]3(CCC(=O)[C@H]32)[C@@H](C)[C@@H]1O` was tested, and the zone of inhibition at 80 µg/mL was 11.3 mm.

The compounds below were run on Staphylococcus aureus (assay: Antibacterial activity against methicillin-resistant Staphylococcus aureus after 48 hrs by agar dilution method). Settings: not given.
Type: functional
Summary of the method: (§4)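 Agar dilution per NCCLS: 2-fold serial dilutions incorporated into hot Mueller-Hinton agar. Clinical isolates grown from blood slants, suspended in sterile 0.90% NaCl to about 10⁵–10⁶ cfu/mL, spotted onto plates. Incubation 36.5 °C, 48 h. MIC taken as the lowest concentration giving complete growth inhibition. Run in triplicate at pH 7.40.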
With `C=C[C@]1(C)C[C@@H](OC(=O)CSC(C)(C)CNC(=O)OCc2ccccc2)[C@]2(C)[C@H](C)CC[C@]3(CCC(=O)[C@H]32)[C@@H](C)[C@@H]1O` the MIC was 4 µg/mL (≈ 6.67 µM).
Work on `C=C[C@]1(C)C[C@@H](OC(=O)CSC(C)(C)CNC(=O)c2ccccc2Cl)[C@]2(C)[C@H](C)CC[C@]3(CCC(=O)[C@H]32)[C@@H](C)[C@@H]1O` yielded an MIC of 0.5 µg/mL (≈ 0.827 µM).

These compounds were tested on Staphylococcus aureus (assay: Antibacterial activity against methicillin-resistant Staphylococcus aureus at 80 ug/ml after 24 hrs by Oxford cup assay). Settings: read-out: IZ.
Type: functional
Summary of the method: as §1
Compound `C=C[C@]1(C)C[C@@H](OC(=O)CSC(C)(C)CNC(=O)OCc2ccccc2)[C@]2(C)[C@H](C)CC[C@]3(CCC(=O)[C@H]32)[C@@H](C)[C@@H]1O` has a zone of inhibition at 80 µg/mL of 10.4 mm.
With `C=C[C@]1(C)C[C@@H](OC(=O)CSC(C)(C)CNC(=O)c2ccccc2Cl)[C@]2(C)[C@H](C)CC[C@]3(CCC(=O)[C@H]32)[C@@H](C)[C@@H]1O` the zone of inhibition at 80 µg/mL was 14.1 mm.

Each compound was assayed on Staphylococcus epidermidis (assay: Antibacterial activity against methicillin-resistant Staphylococcus epidermidis at 160 ug/ml after 24 hrs by Oxford cup assay). Settings: read-out: IZ.
Type: functional
Summary of the method: as §1
Compound `C=C[C@]1(C)C[C@@H](OC(=O)CSC(C)(C)CNC(=O)OCc2ccccc2)[C@]2(C)[C@H](C)CC[C@]3(CCC(=O)[C@H]32)[C@@H](C)[C@@H]1O` has a zone of inhibition at 160 µg/mL of 10.2 mm.
`C=C[C@]1(C)C[C@@H](OC(=O)CSC(C)(C)CNC(=O)c2ccccc2Cl)[C@]2(C)[C@H](C)CC[C@]3(CCC(=O)[C@H]32)[C@@H](C)[C@@H]1O` gave a zone of inhibition at 160 µg/mL of 12.2 mm.

Each compound was assayed on Staphylococcus aureus (assay: Antibacterial activity against methicillin-resistant Staphylococcus aureus at 160 ug/ml after 24 hrs by Oxford cup assay). Settings: read-out: IZ.
Type: functional
Summary of the method: as §1
`C=C[C@]1(C)C[C@@H](OC(=O)CSC(C)(C)CNC(=O)OCc2ccccc2)[C@]2(C)[C@H](C)CC[C@]3(CCC(=O)[C@H]32)[C@@H](C)[C@@H]1O` showed a zone of inhibition at 160 µg/mL of 11.5 mm.
`C=C[C@]1(C)C[C@@H](OC(=O)CSC(C)(C)CNC(=O)c2ccccc2Cl)[C@]2(C)[C@H](C)CC[C@]3(CCC(=O)[C@H]32)[C@@H](C)[C@@H]1O` was tested, and the zone of inhibition at 160 µg/mL was 12.2 mm.

These compounds were tested on Streptococcus agalactiae (assay: Antibacterial activity against Streptococcus agalactiae at 160 ug/ml after 24 hrs by Oxford cup assay). Settings: read-out: IZ.
Type: functional
Summary of the method: as §3
`C=C[C@]1(C)C[C@@H](OC(=O)CSC(C)(C)CNC(=O)OCc2ccccc2)[C@]2(C)[C@H](C)CC[C@]3(CCC(=O)[C@H]32)[C@@H](C)[C@@H]1O` was tested, and the zone of inhibition at 160 µg/mL was 10.6 mm.
`C=C[C@]1(C)C[C@@H](OC(=O)CSC(C)(C)CNC(=O)c2ccccc2Cl)[C@]2(C)[C@H](C)CC[C@]3(CCC(=O)[C@H]32)[C@@H](C)[C@@H]1O` gave a zone of inhibition at 160 µg/mL of 11.2 mm.

These compounds were tested on Streptococcus agalactiae (assay: Antibacterial activity against Streptococcus agalactiae at 320 ug/ml after 24 hrs by Oxford cup assay). Settings: read-out: IZ.
Type: functional
Summary of the method: as §3
Work on `C=C[C@]1(C)C[C@@H](OC(=O)CSC(C)(C)CNC(=O)OCc2ccccc2)[C@]2(C)[C@H](C)CC[C@]3(CCC(=O)[C@H]32)[C@@H](C)[C@@H]1O` yielded a zone of inhibition at 320 µg/mL of 11.5 mm.
With `C=C[C@]1(C)C[C@@H](OC(=O)CSC(C)(C)CNC(=O)c2ccccc2Cl)[C@]2(C)[C@H](C)CC[C@]3(CCC(=O)[C@H]32)[C@@H](C)[C@@H]1O` the zone of inhibition at 320 µg/mL was 10.8 mm.

These compounds were tested on Escherichia coli (assay: Antibacterial activity against Escherichia coli at 320 ug/ml after 24 hrs by Oxford cup assay). Settings: read-out: IZ.
Type: functional
Summary of the method: as §3
Compound `C=C[C@]1(C)C[C@@H](OC(=O)CSC(C)(C)CNC(=O)OCc2ccccc2)[C@]2(C)[C@H](C)CC[C@]3(CCC(=O)[C@H]32)[C@@H](C)[C@@H]1O` has a zone of inhibition at 320 µg/mL of 14.7 mm.
`C=C[C@]1(C)C[C@@H](OC(=O)CSC(C)(C)CNC(=O)c2ccccc2Cl)[C@]2(C)[C@H](C)CC[C@]3(CCC(=O)[C@H]32)[C@@H](C)[C@@H]1O` was tested, and the zone of inhibition at 320 µg/mL was 14.5 mm.

The compounds below were run on Staphylococcus epidermidis (assay: Antibacterial activity against methicillin-resistant Staphylococcus epidermidis at 320 ug/ml after 24 hrs by Oxford cup assay). Settings: read-out: IZ.
Type: functional
Summary of the method: as §1
For `C=C[C@]1(C)C[C@@H](OC(=O)CSC(C)(C)CNC(=O)OCc2ccccc2)[C@]2(C)[C@H](C)CC[C@]3(CCC(=O)[C@H]32)[C@@H](C)[C@@H]1O`, the zone of inhibition at 320 µg/mL was 11 mm.
With `C=C[C@]1(C)C[C@@H](OC(=O)CSC(C)(C)CNC(=O)c2ccccc2Cl)[C@]2(C)[C@H](C)CC[C@]3(CCC(=O)[C@H]32)[C@@H](C)[C@@H]1O` the zone of inhibition at 320 µg/mL was 13.4 mm.

Each compound was assayed on Staphylococcus epidermidis (assay: Antibacterial activity against methicillin-resistant Staphylococcus epidermidis after 48 hrs by agar dilution method). Settings: not given.
Type: functional
Summary of the method: as §4
With `C=C[C@]1(C)C[C@@H](OC(=O)CSC(C)(C)CNC(=O)OCc2ccccc2)[C@]2(C)[C@H](C)CC[C@]3(CCC(=O)[C@H]32)[C@@H](C)[C@@H]1O` the MIC was 32 µg/mL (≈ 53.3 µM).
`C=C[C@]1(C)C[C@@H](OC(=O)CSC(C)(C)CNC(=O)c2ccccc2Cl)[C@]2(C)[C@H](C)CC[C@]3(CCC(=O)[C@H]32)[C@@H](C)[C@@H]1O` gave an MIC of 1 µg/mL (≈ 1.65 µM).

— ChEMBL document CHEMBL2375359, “Synthesis and antibacterial evaluation of novel pleuromutilin derivatives” (2013)
